Bioassay records: PubChem, several laboratories
beta cell repl: inducers of beta-cell replication in MIN6 cells | 330,000 compounds, 0.29% hits | proliferation, % at 10 µM | MIN6 cells proliferation, ATPlite luminescence, 48 h; cells starved in 0.2% serum; 100% = growth in 10% serum;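 active means compounds whose signal lies at least 3.5 SD above the mean of all wells on their plate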
Granule exo inh: lytic granule exocytosis inhibition | 360,000 compounds, 0.66% hits | AID 651702 | TALL-104 LAMP-1 surface exposure, flow cytometry; cells stimulated with thapsigargin and PMA | inhibition, % at 10 µM;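 active means inhibition above about 55%, limit read from the data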
UBC13 polyUb: blocks human UBC13 polyubiquitin chain formation; P61088; TR-FRET; inhibition, % at 20 µM; 330,000 compounds, 0.47% hits; AID 485273; in the data active means inhibition above about 45%, passing the limit was not always enough
Target sequence (P61088 whole entry, looked up): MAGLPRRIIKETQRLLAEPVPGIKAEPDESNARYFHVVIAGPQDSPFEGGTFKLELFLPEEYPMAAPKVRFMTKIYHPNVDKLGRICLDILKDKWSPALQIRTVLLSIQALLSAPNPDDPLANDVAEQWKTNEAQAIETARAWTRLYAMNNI
MPTP block: permeability transition pore inhibition; 360,000 compounds, 1.4% hits; inhibition, % at 10 µM; isolated mouse mitochondria, Ca2+ swelling absorbance, 30 min;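 active means inhibition of 50% or more, scaled per plate between neutral and stimulator controls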
Apaf-1 inh: human Apaf-1 inhibition; O14727; 330,000 compounds, 0.71% hits; inhibition, % at 20 µM; reconstituted apoptosome caspase-3 activity, DEVD-Rh110 fluorescence; AID 489030; active means inhibition of at least 40% at 20 µM
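Material: biochemical Apaf-1 apoptosome reconstitution. Medium: Hepes buffer, pH 7.5. Also added: cytochrome c activation, bis-DEVD rhodamine 110 substrate. Timing: 30 min compound preincubation, 50 min activation, room temperature. Measured by: rhodamine 110 fluorescence at Ex 480/Em 540 nm.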
iPSC survival up: hiPSC single-cell survival enhancement; 360,000 compounds, 0.044% hits; ATPlite luminescence; 100% = ROCK inhibitor wells, 0% = DMSO; AID 602274; survival enhancement, % at 20 µM; in the data active means survival enhancement above about 18%;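 further: cells exposed to compounds for 16 hours before the ATP read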
Numbers stand for hits; – = inactive; · = no result shown. An excerpt weighted towards active compounds, which were near 3% of everything screened.

SMILES | beta cell repl | Granule exo inh | UBC13 polyUb | MPTP block | Apaf-1 inh | iPSC survival up
Cc1c(C#N)c(NC(=O)c2cccc(Cl)c2)n(Cc2ccccc2)c1C | – | – | – | – | – | –
O=C(c1ccco1)[C@@H]1[C@@H]2C(=O)N(c3ccccc3)C(=O)[C@@H]2C2c3ccccc3C=CN21 (some centres not stated) | – | – | – | – | 86 | –
CCCC(CCC)=NNc1ccc(S(=O)(=O)Nc2ccccc2OC)cc1[N+](=O)[O-] | – | – | – | – | – | –
C/C=C(\C)C(=O)OC1[C@H](OC(C)=O)C2(CO)C(CC1(C)C)C1=CCC3C4(C)CCC(O[C@@H]5O[C@H](C(=O)O)[C@@H](O[C@@H]6O[C@H](CO)[C@@H](O)[C@H](O)[C@H]6O)[C@H](O)[C@H]5O[C@H]5O[C@H](CO)[C@@H](O)[C@H](O)[C@H]5O)[C@](C)(CO)C4CCC3(C)[C@]1(C)C[C@H]2O (some centres not stated) | · | 71 | · | – | · | –
CC(NCc1ccc(OCC(N)=O)cc1)C12CC3CC(CC(C3)C1)C2 (configuration not stated) | – | – | – | – | – | –
O=C(NC1CCS(=O)(=O)C1)Oc1ccccc1 (configuration not stated) | – | – | – | – | 51 | –
O=C1c2ccccc2C(=O)c2c([N+](=O)[O-])ccc(O)c21 | – | 59 | – | – | – | –
O=S(=O)(c1ccc2nc(-c3ccco3)c(-c3ccco3)nc2c1)N1CCOCC1 | – | – | – | – | 77 | –
O=C1c2ccccc2C(c2nnnn2Cc2ccccc2)N1CCc1ccc(O)cc1 (configuration not stated) | · | – | · | – | · | –
CCN(CC)S(=O)(=O)c1ccc(N)cc1 | – | – | – | – | – | –
C#CCOCCOCCOCCNc1nc(N2CCN(C(=O)CCCCCCCCCCNC(=O)[C@H](CCCCN)n3cc(CCO)nn3)CC2)nc(N2CCN(C(=O)CCCCCCCCCCNC(=O)[C@H](CCCCN)n3cc(C[C@@H](C)CC)nn3)CC2)n1 | – | · | 130 | · | 68 | ·
NNC(=O)c1ccccc1OCCOc1ccccc1 | – | 59 | – | – | – | –
O=c1cc(-c2ccccc2)nc2nc(SCc3ccccc3)[nH]n12 | – | – | – | – | – | 31
Cc1ccc(C)c(NC(=S)N2CCC(C(=O)c3ccc(F)cc3)CC2)c1 | · | – | · | – | · | –
Cc1ccc(NC(=O)/C(=C\c2ccc([N+](=O)[O-])cc2)NC(=O)c2ccccc2)cc1 | – | – | – | – | – | 58
O=[N+]([O-])c1ccccc1C1Nc2cccc3cccc(c23)N1 | – | – | – | – | – | –
Nc1cc(Cl)cc2c1-c1ccc(Cl)cc1C2O (configuration not stated) | · | – | · | – | · | –
Cc1ccc2cc(/C=C/C(=O)c3ccco3)c(Cl)nc2c1 | – | 95 | – | – | – | –
COc1cc(/C=N/NC(=O)c2ccc(=O)[nH]n2)ccc1O | 0.0 | – | – | – | – | –
CNC[C@H](CC1CCCCC1)NC[C@H](Cc1ccccc1)NCCC12CC3CC(CC(C3)C1)C2 | – | – | – | – | 74 | –
Cc1nc(S/C(=C/c2ccc(-c3ccc(Cl)cc3)o2)C(=O)O)n[nH]1 | – | 69 | – | – | – | –
CC1CCN(C(=O)Nc2ccc3nsnc3c2)CC1 | – | – | – | – | – | –
COc1cc2cc(/C=C/C(=O)c3ccco3)c(Cl)nc2cc1OC | – | – | – | – | – | –
CCN(CC)c1ccc(NC2=C(Cl)C(=O)c3ccccc3C2=O)cc1 | · | 67 | · | – | · | –
CCOC(=O)c1ccc(N(CC2CO2)S(=O)(=O)c2ccc(C)cc2)cc1 (configuration not stated) | · | – | · | – | · | –
SMILES | beta cell repl | Granule exo inh | UBC13 polyUb | MPTP block | Apaf-1 inh | iPSC survival up
CCOc1cc(/C=C2\CN(CC)C/C(=C\c3ccc(O)c(OCC)c3)C2=O)ccc1O | – | 57 | – | – | – | –
CCCSc1nc(N2CCOCC2)c2c(c1C#N)CC(C)(C)SC2 | – | – | – | – | – | 23
CC(=O)c1ccc(N2CCN(CC(=O)NC(=O)NCc3ccccc3)CC2)cc1 | – | – | – | – | – | –
COc1ccc(OC)c2cc3ccccc3cc12 | · | 104 | · | – | · | –
CO[C@H]1O[C@H](C)[C@@H](O)C[C@H]1NC(=O)OCc1ccccc1 | – | – | – | – | – | –
CC1CCC(C(C)C)C(OCC(O)CN2CCOCC2)C1 (configuration not stated) | – | – | – | – | – | –
Cc1ccc(NC2=CC(=O)C(=O)c3ccccc32)cc1 | – | – | – | – | 87 | –
COc1cccc(NC(=O)c2cc3c(=O)n4ccccc4nc3n(CC(C)C)c2=N)c1 | – | 68 | – | – | – | –
COCCN1CC(CNC(=O)c2cc(COc3ccccc3SC)on2)CC1=O (configuration not stated) | – | – | – | – | – | –
c1cc2c3c(cccc3c1)C(N1CCCCC1)=N2 | – | – | – | – | 91 | –
Oc1ccc(NC(=S)Nc2ccc(F)cc2)cc1 | – | – | – | – | – | –
O=C(Nc1ccc(N2CCOCC2)cc1)c1cccc(S(=O)(=O)N2CCCCCC2)c1 | – | – | – | – | – | –
CCOc1ccc(OCCOC(=O)CN(C)S(=O)(=O)c2ccc(NC(C)=O)cc2)cc1 | – | – | – | – | – | –
COc1ccc(C(=O)N(CCc2ccccc2)Cc2ccccc2)cc1S(=O)(=O)N1CCOCC1 | – | – | – | – | 45 | –
O=C1c2ccccc2NC(c2cccc([N+](=O)[O-])c2)N1CCc1ccccc1 (configuration not stated) | – | 76 | – | – | – | –
COc1cc(NC(=O)c2cc3c(C)nc4ccccc4c3o2)cc(OC)c1OC | – | – | – | – | – | –
COc1cc(C#Cc2c(-c3cncn3C)n(C)c3ccc(-c4cnc(OC)nc4)cc23)cc(OC)c1 | – | – | – | – | 42 | –
CCOc1cc(/C=C2\C(=O)N(c3nc(-c4ccc(Br)cc4)cs3)N=C2c2ccccc2)ccc1O | – | – | – | – | 53 | –
Cc1ccc(N2C(=O)[C@@H]3[C@H](C2=O)C2c4ccccc4C=CN2[C@@H]3C(=O)c2ccco2)c(C)c1 (some centres not stated) | – | – | – | – | 87 | –
CCO/C(C)=N/Oc1cc(OC)cc(OC)c1 | · | – | · | – | · | –
CCOc1ccc(CCNC(=O)Cn2ncn3nc(-c4ccc(OC)cc4)cc3c2=O)cc1 | – | – | – | – | – | –
O=S(=O)(c1ccc(Cl)cc1)N1CCN(Cc2ccc(O)c3ncccc23)CC1 | – | – | – | – | – | –
O=S(=O)(Nc1ccc(S(=O)(=O)Nc2ccccc2)cc1)c1ccccc1 | – | – | – | – | – | –
O=C1NC[C@@H](CCCCN2CCN(CC3CCCCC3)C(=O)C2=O)N(CC2CCCCC2)C1=O | · | – | · | – | · | –
Cc1[nH][nH]c(=O)c1C(c1ccc(Br)cc1)c1c(C)[nH][nH]c1=O | – | – | – | – | – | –
O[C@H]1C[C@H](c2ccc(Cl)cc2)N(CC2CCCCC2)C[C@@H]1n1cc(C2CC2)nn1 | · | – | · | – | · | –
CCCCCCNC(=O)N[C@H](C(=O)NCCC[C@H]1CN2C(=NC[C@H]2C)N1CCC(c1ccccc1)c1ccccc1)C(C)O (some centres not stated) | – | · | 49 | · | – | ·
